ABHD5 PLIN5 PPI: blocks binding of human ABHD5 to perilipin-5; Split G. princeps luciferase complementation, luminescence, 4 h; inhibition, % at 4 µM; hit rate 0.78% among 360,000;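 active = inhibition above the mean inhibition across every tested compound plus 3 SD, cut at about 22% in these data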;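 also: 0% = DMSO only wells and the 100% control is not disclosed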
A3G deaminase: inhibitors of human APOBEC3G DNA deaminase. Q9HC16. recombinant A3G, ssDNA deamination FAM/TAMRA fluorescence. inhibition, % at 20 µM. hit rate 0.28% among 330,000. AID 493012;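 active = inhibition of at least 40% at 20 µM, with no more than 30% in the related APOBEC3A deaminase screen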;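 also: plate controls were DMSO wells with A3G for no effect and wells lacking A3G enzyme for full effect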
Target sequence (Q9HC16 whole entry, looked up): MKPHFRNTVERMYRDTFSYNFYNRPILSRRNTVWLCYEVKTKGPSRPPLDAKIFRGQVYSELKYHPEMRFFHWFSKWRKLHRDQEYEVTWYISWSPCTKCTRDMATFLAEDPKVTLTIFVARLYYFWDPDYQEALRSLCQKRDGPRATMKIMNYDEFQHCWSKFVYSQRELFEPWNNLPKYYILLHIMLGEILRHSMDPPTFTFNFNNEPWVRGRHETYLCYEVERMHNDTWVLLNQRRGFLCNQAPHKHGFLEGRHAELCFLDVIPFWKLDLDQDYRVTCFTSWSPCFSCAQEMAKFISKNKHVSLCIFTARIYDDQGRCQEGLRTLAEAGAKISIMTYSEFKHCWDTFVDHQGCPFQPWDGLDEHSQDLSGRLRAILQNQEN
HCV NS3 hel inh: inhibitors of Hepatitis C virus NS3 helicase; inhibition, % at 10.9 µM; NS3 helicase DNA unwinding, Cy5 molecular beacon fluorescence; hit rate 0.56% among 290,000;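 active = inhibition above the mean of all tested compounds plus 3 SD, set per campaign, cut at about 35% in these data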;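 also: 0% = DMSO wells and 100% = thioflavine S control wells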
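Compound dosing – single dose, 10.9 µM nominal final, DMSO 0.8% final · System – NS3 helicase fragment of HCV · Buffer or medium – MOPS pH 6.5, MgCl2, DTT, Tween20, BSA · Signal – Cy5 beacon fluorescence read at start and 1 h · Also added – annealed dual-labelled DNA beacon duplex, ATP-started · Schedule – 1 h at 25 °C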
A3A deaminase: human APOBEC3A DNA deaminase inhibition | P31941 | recombinant A3A, FAM/TAMRA ssDNA deamination fluorescence | inhibition, % at 20 µM | hit rate 0.41% among 330,000;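 active = at least 40% inhibition at 20 µM here, with at most 30% in a related deaminase screen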;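 also: plate controls were A3A with DMSO for no effect and wells lacking A3A enzyme for full effect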
HCV core dimer: HCV core protein dimerization inhibition; TR-FRET GST/Flag-core106 dimerization, 1536-well; inhibition, % at 5 µM; hit rate 0.33% among 300,000; AID 1899;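 active = inhibition above the mean of all tested compounds plus 3 SD, set per screening campaign, cut at about 45% in these data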
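Assay system: tagged HCV core106 pair (GST and Flag); medium: KF-containing HEPES buffer, pH 7.45, DTT, CHAPS, BSA; also added: Eu donor and XL665 acceptor anti-tag antibodies; dosing: 5 µM single dose; timing: compound-protein-antibody incubation 4 h at 22.5 °C; signal: TR-FRET 671 and 617 nm emission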
PRMT1 FP inh: PRMT1 (human) inhibition, primary screen | inhibition, % at 2.79 µM | Q99873 | AID 652257 | hit rate 1.3% among 370,000 | recombinant PRMT1, activity-based probe fluorescence polarization;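 active = inhibition above about 21% made by adding two undisclosed values, limit read from the data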
Numbers without * were called inactive. Rows were chosen to be rich in hits. Some 2.9% of all compounds tested hit in one or more screens of this group.

Screening CCc1ccccc1N1C(=O)CC(Sc2nccc(C)n2)C1=O (stereo not drawn) returned ABHD5 PLIN5 PPI 4.8, A3G deaminase -4.8, HCV NS3 hel inh 6.8, A3A deaminase 4.3, HCV core dimer 1.7 and PRMT1 FP inh 13.8.
Screening C#CCNC(=O)C[C@H]1C[C@@]2(C(=O)OC)C(=C[C@H](C(C)C)O[C@@H]2C2CC2)N(CCCCCCCC)C1=O returned PRMT1 FP inh 0.2.
Screening N#Cc1c(-c2ccco2)cc(-c2ccccn2)nc1N returned ABHD5 PLIN5 PPI 10.1, A3G deaminase 23.1, HCV NS3 hel inh 14.8, A3A deaminase 23.0, HCV core dimer 73.2* and PRMT1 FP inh 3.4.
CCOC(=O)C1=C(Cc2ccc(F)cc2)C(=O)c2ccccc2C1=O was read as ABHD5 PLIN5 PPI 46.9*, A3G deaminase 16.0, HCV NS3 hel inh 12.6, A3A deaminase 6.9, HCV core dimer -11.1 and PRMT1 FP inh 78.6*.
`Cc1ccc(C2CC(c3cccs3)=NN2C(=O)CSc2nc(=O)n3ccc(C)cc3n2)cc1` (stereo not drawn) gave ABHD5 PLIN5 PPI 1.2, A3G deaminase 15.8, A3A deaminase 1.7, HCV core dimer 60.6* and PRMT1 FP inh -8.7.
For O=C(CSc1nc(=O)n(CCCN2CCOCC2)c2c1CCCC2)Nc1ccc(F)cc1 the results were ABHD5 PLIN5 PPI 3.5, A3G deaminase -9.4, A3A deaminase -0.2, HCV core dimer -0.1 and PRMT1 FP inh -0.8.
`Cc1cc(C)c2nc(NNC(=O)c3ccc(S(=O)(=O)N4CCc5ccccc5C4)cc3)sc2c1` gave ABHD5 PLIN5 PPI 29.9*, A3G deaminase -7.8, HCV NS3 hel inh -1.8, A3A deaminase -5.4, HCV core dimer 51.8* and PRMT1 FP inh -7.1.
`CCc1nc2ccc(C(=O)Nc3cccc(OCC(=O)N(C)C)c3)cn2c1N(C)C(=O)c1ccncc1` gave ABHD5 PLIN5 PPI 4.1 and PRMT1 FP inh 2.0.
Screening CCOC(=O)c1cnc2c(C(=O)OC)cccc2c1NCc1ccco1 returned ABHD5 PLIN5 PPI 2.2, A3G deaminase -1.1, HCV NS3 hel inh 18.4, A3A deaminase -3.2, HCV core dimer -4.3 and PRMT1 FP inh 21.8*.
For Cc1nnc(SCC(=O)NC(=O)NCc2ccco2)n1Cc1ccccc1 the results were ABHD5 PLIN5 PPI 5.5, A3G deaminase 18.9, HCV NS3 hel inh 9.3, A3A deaminase 17.9, HCV core dimer 62.4* and PRMT1 FP inh 1.8.
For COc1ccc(NC(=S)NNC(=O)COc2ccc(Cl)cc2Cl)cc1 the results were ABHD5 PLIN5 PPI -7.9, A3G deaminase -3.5, HCV NS3 hel inh -5.5, A3A deaminase -1.5, HCV core dimer -2.7 and PRMT1 FP inh 23.5*.
Cc1ccc(NCc2nnc(SCC(=O)c3ccccc3)n2Cc2ccco2)c(C)c1 was read as ABHD5 PLIN5 PPI 17.8, A3G deaminase -2.5, HCV NS3 hel inh 10.8, A3A deaminase 1.7, HCV core dimer 63.5* and PRMT1 FP inh 23.9*.
`Cc1cc(C)c2c(c1)C1C=CCC1C(c1ccc(S(=O)(=O)N3CCOCC3)cc1)N2` (stereo not drawn) gave ABHD5 PLIN5 PPI 4.2, A3G deaminase 0.2, HCV NS3 hel inh 7.0, A3A deaminase 1.7, HCV core dimer 62.7* and PRMT1 FP inh -0.9.
For CCN(C)C1CN(Cc2cn(CCCOC)nn2)S(=O)(=O)C1 (stereo not drawn) the results were ABHD5 PLIN5 PPI 5.3 and PRMT1 FP inh -0.1.
`CC(C)c1[nH]nc2c1C(c1cccc(C(F)(F)F)c1)NC2=O` (stereo not drawn) gave PRMT1 FP inh 3.1.
Screening O=C1Nc2ccccc2C(=O)N2C[C@@H](O)C[C@H]12 returned ABHD5 PLIN5 PPI 4.1, A3G deaminase 34.0, HCV NS3 hel inh -2.7, A3A deaminase 0.5, HCV core dimer -0.1 and PRMT1 FP inh -2.7.
Screening COC(=O)C1=C(C)N(C)C(=NCC2CC2)NC1c1cccc(C(F)(F)F)c1 (stereo not drawn) returned PRMT1 FP inh 4.7.
